Assay results reported in ChEMBL document CHEMBL5223168, “Using Imidazo[2,1-b][1,3,4]thiadiazol Skeleton to Design and Synthesize Novel MNK Inhibitors” (ACS Med Chem Lett, 2023).
Activity calls are given as the source filed them. The calls are words filed in the database; no cut-off is given here.

Columns and labels:
[1] = target: MAP kinase-interacting serine/threonine-protein kinase 2 (Homo sapiens, UniProt Q9HBH9); assay: Inhibition of MNK2 (unknown origin) incubated for 60 mins using CREB as substrate in presence of ATP by LANCE Ultra kinase assay
3T3-L1 = assay: Inhibition of MNK in mouse 3T3-L1 cells assessed as inhibition of eIF4E phosphorylation at 5 uM incubated for 2 hrs by Western blot analysis; assay type: cell-based
Outline: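 Mouse 3T3-L1 cells exposed to compound at 5 μM for 2 h; lysates resolved by SDS-PAGE and immunoblotted for phospho-eIF4E. Reference MNK inhibitor run in parallel at 1 μM.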

mTORC2 (Homo sapiens) = mTORC2 (Homo sapiens) (UniProt P42345+Q6R327+Q9BVC4+Q9BPZ7); assay: Inhibition of mTORC2 in human LNCaP C4-2B cells assessed as inhibition of phosphorylation of AKT at Ser473 at 5 uM incubated for 2 hrs by Western blot analysis; assay type: cell-based
Outline: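 C4-2B prostate cancer cells treated with inhibitor; lysates probed by Western blot for p-eIF4E, p-S6K (Thr389), p-rpS6 (Ser240/244) and p-AKT (Ser473).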

[2] = target: MAP kinase-interacting serine/threonine-protein kinase 1 (Homo sapiens, UniProt Q9BUB5); assay: Inhibition of MNK1 (unknown origin) at 3 uM in presence of ATP by kinase assay
Outline: (§1)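 Single-point kinase profiling: inhibitor tested at 3 μM against a panel of 60 kinases from different families, activity presented as heatmap.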

Homo sapiens = organism: Homo sapiens; assay: Inhibition of QIK (unknown origin) at 3 uM in presence of ATP by kinase assay; outline: as §1
A549 [3] = assay: Antiproliferative activity against human A549 cells assessed as reduction in cell viability at 5 uM incubated upto 6 days by trypan blue assay; assay type: functional, cell-based; conditions: time <= 6.0 day
Outline: (§2)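 A549 or MDA-MB-231 cells cultured with 5 μM compound for up to 6 days; cell number counted over time; p-eIF4E followed by immunoblot up to 96 h.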

MDA-MB-231 [4] = assay: Antiproliferative activity against human MDA-MB-231 cells assessed as reduction in cell viability at 5 uM incubated upto 6 days by trypan blue assay; assay type: functional, cell-based; conditions: time <= 6.0 day; outline: as §2
A549 [5] = assay: Induction of cell cycle arrest in human A549 cells assessed as decrease in cyclin B1 level at 5 uM incubated for 24 hrs by Western blot analysis; assay type: functional, cell-based
Outline: (§3)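 A549 and MDA-MB-231 cells treated 24 h with 5 μM; lysates resolved by SDS-PAGE and immunoblotted for cyclin B1, cyclin D3 and MMP-3.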

A549 [6] = assay: Induction of cell cycle arrest in human A549 cells assessed as decrease in cyclin D3 level at 5 uM incubated for 24 hrs by Western blot analysis; assay type: functional, cell-based; outline: as §3
MDA-MB-231 [7] = assay: Induction of cell cycle arrest in human MDA-MB-231 cells assessed as decrease in cyclin B1 level at 5 uM incubated for 24 hrs by Western blot analysis; assay type: functional, cell-based; outline: as §3
A549 [8] = assay: Induction of cell cycle arrest in human A549 cells assessed as accumulation of cells at S phase at 5 uM incubated for 8 hrs by propidium iodide staining based flow cytometry (Rvb=1.7%); assay type: functional
A549 [9] = assay: Induction of cell cycle arrest in human A549 cells assessed as accumulation of cells at S phase at 5 uM incubated for 20 hrs by propidium iodide staining based flow cytometry (Rvb=13.6%); assay type: functional
A549 [10] = assay: Induction of cell cycle arrest in human A549 cells assessed as accumulation of cells at G0/G1 phase at 5 uM incubated for 16 hrs by propidium iodide staining based flow cytometry (Rvb=75.4%); assay type: functional
[11] = Apparent volume of distribution in mouse at 25 mg/kg, iv and measured upto 24 hrs; assay type: ADME, organism-based; conditions: in vivo, read-out: Vz
[12] = Cmax in mouse at 25 mg/kg, iv and measured upto 24 hrs; assay type: ADME, organism-based; set-up: dose 25 mg/kg, time < 24 hrs, route iv; conditions: in vivo
[13] = Clearance in mouse at 25 mg/kg, iv and measured upto 24 hrs; assay type: ADME, organism-based; conditions: in vivo
[14] = Cmax in mouse at 50 mg/kg, po and measured upto 24 hrs; assay type: ADME, organism-based; set-up: dose 50 mg/kg, time < 24 hrs, route po; conditions: in vivo
[15] = Half life in mouse at 50 mg/kg, po and measured upto 24 hrs; assay type: ADME, organism-based; conditions: in vivo
[16] = Clearance in mouse at 50 mg/kg, po and measured upto 24 hrs; assay type: ADME, organism-based; conditions: in vivo
[17] = AUC (0-t) in mouse at 50 mg/kg, po and measured upto 24 hrs; assay type: ADME, organism-based; set-up: dose 50 mg/kg, time < 24 hrs, route po; conditions: in vivo
A549 [18] = assay: Antitumor activity against human A549 cells xenografted in BALB/C nude mouse assessed as reduction in tumor volume at 75 to 150 mg/kg, po QD for 14 days; assay type: functional, organism-based; conditions: dose 75-150 mg/kg, time 14.0 day
Outline: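 A549 xenografts in nude mice; compound given orally once daily at 75 or 150 mg/kg for 14 days, irinotecan reference at 3 mg/kg; tumor growth tracked as T/C ratio (relative tumor proliferation rate); body weight monitored.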

[19] = Toxicity in BALB/C nude mouse xenografted with human A549 cells assessed as body weight loss at 75 to 150 mg/kg, po QD for 14 days; assay type: organism-based; conditions: in vivo, 336 h, dose 75-150 mg/kg, time 14 day
Outline: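 A549 xenografts in nude mice dosed orally once daily at 75 or 150 mg/kg for 14 days; body weight monitored for tolerability, irinotecan 3 mg/kg as positive control group.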

[20] = test system: MAP kinase-interacting kinase MNK1/2 (Homo sapiens); assay: Inhibition of MNK in human A549 cells assessed as reduction in IL-8 level at 1 to 10 uM incubated for 48 hrs by ELISA; conditions: dose 1-10 µM
[21] = test system: MAP kinase-interacting kinase MNK1/2 (Homo sapiens); assay: Inhibition of MNK in human A549 cells assessed as reduction in TNF-alpha level at 1 to 10 uM incubated for 48 hrs by ELISA; conditions: dose 1-10 µM
[22] = test system: MAP kinase-interacting kinase MNK1/2 (Homo sapiens); assay: Inhibition of MNK in human U-937 cells assessed as inhibition of eIF4E phosphorylation at 10 uM incubated for 2 hrs by Western blot analysis
[23] = test system: MAP kinase-interacting kinase MNK1/2 (Homo sapiens); assay: Inhibition of MNK in human SKM-1 cells assessed as inhibition of eIF4E phosphorylation at 10 uM incubated for 2 hrs by Western blot analysis
MV4-11 [24] = assay: Induction of cell cycle arrest in human MV4-11 cells assessed as decrease in cyclin B1 level at 3 uM incubated for 24 hrs by Western blot analysis
MV4-11 [25] = assay: Induction of cell cycle arrest in human MV4-11 cells assessed as decrease in cyclin D3 level at 3 uM incubated for 24 hrs by Western blot analysis
[26] = test system: MAP kinase-interacting kinase MNK1/2 (Mus musculus); assay: Inhibition of MNK in wild type mouse MEF cells assessed as inhibition of eIF4E phosphorylation at 3 uM incubated for 2 hrs by Western blot analysis

MAP kinase-interacting serine/threonine-protein kinase 2, sequence (Q9HBH9 whole entry): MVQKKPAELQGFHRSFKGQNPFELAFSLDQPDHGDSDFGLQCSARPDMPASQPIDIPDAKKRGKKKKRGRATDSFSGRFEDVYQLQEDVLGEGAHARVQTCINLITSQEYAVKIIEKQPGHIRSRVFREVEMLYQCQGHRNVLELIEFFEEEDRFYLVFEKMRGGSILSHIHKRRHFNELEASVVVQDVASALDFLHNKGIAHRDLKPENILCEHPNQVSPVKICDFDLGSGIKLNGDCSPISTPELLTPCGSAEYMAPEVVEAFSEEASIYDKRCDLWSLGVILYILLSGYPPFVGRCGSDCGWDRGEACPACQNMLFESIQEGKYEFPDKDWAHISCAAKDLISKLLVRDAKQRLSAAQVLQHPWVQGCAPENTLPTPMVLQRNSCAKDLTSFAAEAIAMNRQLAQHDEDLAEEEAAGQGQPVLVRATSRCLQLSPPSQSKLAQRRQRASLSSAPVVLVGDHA
MAP kinase-interacting serine/threonine-protein kinase 1, sequence (Q9BUB5 whole entry, looked up): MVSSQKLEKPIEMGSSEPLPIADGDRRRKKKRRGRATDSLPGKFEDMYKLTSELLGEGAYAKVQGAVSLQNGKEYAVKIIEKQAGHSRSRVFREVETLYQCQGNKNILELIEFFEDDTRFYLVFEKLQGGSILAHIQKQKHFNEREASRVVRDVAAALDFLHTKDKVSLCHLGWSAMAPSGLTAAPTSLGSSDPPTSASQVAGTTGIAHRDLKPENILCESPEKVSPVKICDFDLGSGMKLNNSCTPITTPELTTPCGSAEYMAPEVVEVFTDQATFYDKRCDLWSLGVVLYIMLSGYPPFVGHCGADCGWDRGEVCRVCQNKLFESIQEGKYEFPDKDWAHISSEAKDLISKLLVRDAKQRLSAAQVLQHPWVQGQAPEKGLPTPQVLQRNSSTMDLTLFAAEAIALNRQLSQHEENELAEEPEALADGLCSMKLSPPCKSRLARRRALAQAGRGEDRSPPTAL

CN1CCN(C(=O)c2ccc(-c3nn4c(-c5ccc(C#N)cc5)cnc4s3)cc2)CC1
IC50 [1]: 8.6 nM
inhibition (3T3-L1): Active
inhibition (mTORC2 (Homo sapiens)): inactive
inhibition [2]: 100%
inhibition (Homo sapiens): Active
Activity (A549 [3]): Active
Activity (MDA-MB-231 [4]): Active
Activity (A549 [5]): Active
Activity (A549 [6]): Active
Activity (MDA-MB-231 [7]): Active
Activity (A549 [8]): 2.7%
Activity (A549 [9]): 3.3%
Activity (A549 [10]): 89.6%
Vd [11]: 1.52 L/kg
Cmax [12]: 32100 ng/mL
clearance [13]: 5.13 mL/min/kg
Cmax [14]: 17200 ng/mL
half-life [15]: 4.42 h
CL/F [16]: 8.45 mL/min/kg
AUC(0-t) at 24 h [17]: 98500 ng·h/mL
Activity (A549 [18]): Dose-Dependent Effect
Activity [19]: < 10%
inhibition [20]: Active
inhibition [21]: Active
inhibition [22]: Active
inhibition [23]: Active
Activity (MV4-11 [24]): Active
Activity (MV4-11 [25]): Active
inhibition [26]: Active
